In assay [1] the target is T1, Histone-arginine methyltransferase CARM1 (Homo sapiens, UniProt Q86X55).
T1 sequence (Q86X55 whole entry): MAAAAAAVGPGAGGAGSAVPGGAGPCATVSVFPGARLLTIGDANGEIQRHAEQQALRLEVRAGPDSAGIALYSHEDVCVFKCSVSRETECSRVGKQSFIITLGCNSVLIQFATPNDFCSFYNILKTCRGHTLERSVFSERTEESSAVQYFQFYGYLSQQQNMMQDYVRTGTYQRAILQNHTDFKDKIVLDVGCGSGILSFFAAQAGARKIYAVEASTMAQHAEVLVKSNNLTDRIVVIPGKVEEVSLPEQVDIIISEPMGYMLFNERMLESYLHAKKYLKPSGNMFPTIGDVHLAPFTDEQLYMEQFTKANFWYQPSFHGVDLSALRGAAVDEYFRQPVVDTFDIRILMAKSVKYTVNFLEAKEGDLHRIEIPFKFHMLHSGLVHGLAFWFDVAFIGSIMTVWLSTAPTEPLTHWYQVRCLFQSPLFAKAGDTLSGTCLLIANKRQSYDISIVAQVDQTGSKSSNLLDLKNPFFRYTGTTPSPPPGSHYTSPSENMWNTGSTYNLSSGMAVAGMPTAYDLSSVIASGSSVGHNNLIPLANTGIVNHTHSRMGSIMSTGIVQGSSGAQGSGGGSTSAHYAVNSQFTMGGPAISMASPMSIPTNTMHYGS
The assay can be described thus: Inhibition of PRMT4 using histone H3 as substrate preincubated for 10 mins followed by addition of [3H]SAM and incubated for 60 mins. In short, it runs like this: (§1)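 Panel of methyltransferases tested for selectivity. […] Values are the mean of at least two independent replicates.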

For assay [2], the target named is EZH1/SUZ12/EED/AEBP2/RBBP4 complex. Description: Inhibition of PRC2 complex of EZH1, EED, SUZ12, AEBP2 and RbAp48 using histone H3 peptide (21 to 44) as substrate and [3H]SAM after 1 hr by SPA. Type of assay: protein-complex assay. Summed up: as §1
In assay [3] the target is Protein arginine N-methyltransferase 1 (Homo sapiens, UniProt Q99873). Description: Inhibition of PRMT1 using histone H4 as substrate preincubated for 10 mins followed by addition of [3H]SAM and incubated for 60 mins. In short, it runs like this: as §1
The target in assay [4] is Histone-lysine N-methyltransferase, H3 lysine-79 specific (Homo sapiens, UniProt Q8TEK3). The assay can be described thus: Inhibition of DOT1L using core histone as substrate preincubated for 10 mins followed by addition of [3H]SAM and incubated for 60 mins. In short, it runs like this:
as §1

Assay [5] addresses DNA (cytosine-5)-methyltransferase 1 (Homo sapiens, UniProt P26358). Description: Inhibition of DNMT1 using polydi-dc as substrate preincubated for 10 mins followed by addition of [3H]SAM and incubated for 60 mins. Summed up: as §1
The target of assay [6] is EZH2/SUZ12/EED/RBBP7/RBBP4. The assay can be described thus: Inhibition of PRC2 complex of FLAG-EZH2, EED, SUZ12, AEBP2 and RbAp48 using histone H3 peptide (21 to 44) as substrate and [3H]SAM after 1 hr. Type of assay: protein-complex assay.
Assay [7] deals with DNA (cytosine-5)-methyltransferase 3A (Homo sapiens, UniProt Q9Y6K1). Description: Inhibition of DNMT3a using lambda DNA as substrate preincubated for 10 mins followed by addition of [3H]SAM and incubated for 60 mins. In short, it runs like this:
as §1

Assay [8] concerns the target T2, Histone-lysine N-methyltransferase EHMT2 (Homo sapiens, UniProt Q96KQ7).
T2 sequence (Q96KQ7 whole entry): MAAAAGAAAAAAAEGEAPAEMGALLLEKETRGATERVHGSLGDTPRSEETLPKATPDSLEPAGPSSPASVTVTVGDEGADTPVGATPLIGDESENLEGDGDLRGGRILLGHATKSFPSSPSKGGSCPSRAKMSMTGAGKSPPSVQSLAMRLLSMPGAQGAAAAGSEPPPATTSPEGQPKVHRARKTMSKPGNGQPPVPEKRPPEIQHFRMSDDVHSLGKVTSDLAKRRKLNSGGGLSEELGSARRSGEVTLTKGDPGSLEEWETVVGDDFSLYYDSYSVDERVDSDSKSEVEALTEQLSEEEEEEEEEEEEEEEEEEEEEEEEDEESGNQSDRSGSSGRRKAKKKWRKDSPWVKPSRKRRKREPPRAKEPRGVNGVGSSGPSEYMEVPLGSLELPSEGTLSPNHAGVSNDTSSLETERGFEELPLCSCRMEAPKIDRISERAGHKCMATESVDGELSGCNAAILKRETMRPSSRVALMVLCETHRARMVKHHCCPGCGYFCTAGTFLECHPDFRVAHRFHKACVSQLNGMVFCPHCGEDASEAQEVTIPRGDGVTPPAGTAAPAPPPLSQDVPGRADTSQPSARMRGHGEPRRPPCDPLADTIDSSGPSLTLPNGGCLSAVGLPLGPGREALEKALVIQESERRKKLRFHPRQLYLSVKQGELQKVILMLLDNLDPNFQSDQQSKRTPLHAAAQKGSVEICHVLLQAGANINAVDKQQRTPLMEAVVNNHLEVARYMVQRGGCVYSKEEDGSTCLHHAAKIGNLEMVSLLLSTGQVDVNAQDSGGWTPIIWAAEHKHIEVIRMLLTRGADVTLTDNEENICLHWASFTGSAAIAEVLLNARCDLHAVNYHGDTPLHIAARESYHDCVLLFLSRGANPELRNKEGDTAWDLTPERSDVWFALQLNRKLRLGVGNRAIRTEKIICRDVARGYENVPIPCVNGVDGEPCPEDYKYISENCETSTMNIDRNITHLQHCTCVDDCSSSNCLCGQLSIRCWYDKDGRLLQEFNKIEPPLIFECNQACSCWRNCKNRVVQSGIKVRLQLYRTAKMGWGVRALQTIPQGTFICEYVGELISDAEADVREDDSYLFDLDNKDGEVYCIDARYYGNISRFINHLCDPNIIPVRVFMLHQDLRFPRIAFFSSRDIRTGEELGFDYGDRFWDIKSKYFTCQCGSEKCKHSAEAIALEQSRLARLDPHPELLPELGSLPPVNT
The assay can be described thus: Inhibition of G9a using histone H3 as substrate preincubated for 10 mins followed by addition of [3H]SAM and incubated for 60 mins. In short, it runs like this:
as §1

Assay [9] addresses T3, Histone-lysine N-methyltransferase SETD7 (Homo sapiens, UniProt Q8WTS6).
T3 sequence (Q8WTS6 whole entry): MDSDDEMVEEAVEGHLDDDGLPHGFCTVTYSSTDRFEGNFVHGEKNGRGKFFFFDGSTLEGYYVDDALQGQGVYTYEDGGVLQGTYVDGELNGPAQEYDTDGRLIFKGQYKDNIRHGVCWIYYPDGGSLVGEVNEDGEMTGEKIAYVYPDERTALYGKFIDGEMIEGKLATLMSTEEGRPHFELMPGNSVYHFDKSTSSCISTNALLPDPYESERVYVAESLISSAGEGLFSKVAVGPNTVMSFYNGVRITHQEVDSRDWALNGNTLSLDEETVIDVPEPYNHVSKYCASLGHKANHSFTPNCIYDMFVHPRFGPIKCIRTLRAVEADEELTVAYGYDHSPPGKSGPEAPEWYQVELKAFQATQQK
Description: Inhibition of SET7 using histone H3 as substrate preincubated for 10 mins followed by addition of [3H]SAM and incubated for 60 mins. In short, it runs like this:
as §1

pIC50: −log10 of the molar value.

Protein arginine N-methyltransferase 1, sequence (Q99873 whole entry): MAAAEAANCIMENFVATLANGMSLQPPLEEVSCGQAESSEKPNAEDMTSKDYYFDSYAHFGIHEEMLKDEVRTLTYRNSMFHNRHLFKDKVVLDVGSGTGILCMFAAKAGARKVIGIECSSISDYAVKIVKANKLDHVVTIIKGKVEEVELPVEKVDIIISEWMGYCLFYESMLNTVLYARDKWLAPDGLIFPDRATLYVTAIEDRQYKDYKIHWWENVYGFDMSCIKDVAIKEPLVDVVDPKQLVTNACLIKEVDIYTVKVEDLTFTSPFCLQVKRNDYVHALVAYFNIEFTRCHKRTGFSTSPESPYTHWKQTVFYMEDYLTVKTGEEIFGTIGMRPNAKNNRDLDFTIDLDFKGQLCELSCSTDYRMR
DNA (cytosine-5)-methyltransferase 3A, sequence (Q9Y6K1 whole entry, looked up): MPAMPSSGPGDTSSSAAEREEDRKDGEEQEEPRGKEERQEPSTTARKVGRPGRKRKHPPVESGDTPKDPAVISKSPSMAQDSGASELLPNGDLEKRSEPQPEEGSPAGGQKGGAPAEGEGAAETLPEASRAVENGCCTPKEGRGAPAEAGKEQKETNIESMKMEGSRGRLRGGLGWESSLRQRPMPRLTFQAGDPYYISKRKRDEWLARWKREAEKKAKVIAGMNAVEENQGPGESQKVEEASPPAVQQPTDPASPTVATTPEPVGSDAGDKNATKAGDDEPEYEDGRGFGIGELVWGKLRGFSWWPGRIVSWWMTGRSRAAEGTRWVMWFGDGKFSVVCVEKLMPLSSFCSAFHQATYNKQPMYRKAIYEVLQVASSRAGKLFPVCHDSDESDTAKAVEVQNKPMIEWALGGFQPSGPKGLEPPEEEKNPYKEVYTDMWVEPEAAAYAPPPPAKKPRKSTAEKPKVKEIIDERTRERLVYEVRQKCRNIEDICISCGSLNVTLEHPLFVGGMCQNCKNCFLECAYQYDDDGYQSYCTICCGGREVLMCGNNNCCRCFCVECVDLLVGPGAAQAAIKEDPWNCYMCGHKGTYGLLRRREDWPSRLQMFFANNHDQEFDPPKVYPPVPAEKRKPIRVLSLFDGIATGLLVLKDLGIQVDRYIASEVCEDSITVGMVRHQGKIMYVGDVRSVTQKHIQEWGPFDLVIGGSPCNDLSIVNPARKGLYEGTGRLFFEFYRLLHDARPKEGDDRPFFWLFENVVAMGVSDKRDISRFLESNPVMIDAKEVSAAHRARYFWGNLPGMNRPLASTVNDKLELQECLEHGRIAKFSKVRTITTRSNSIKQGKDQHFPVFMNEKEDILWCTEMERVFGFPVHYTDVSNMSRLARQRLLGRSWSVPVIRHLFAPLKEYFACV
DNA (cytosine-5)-methyltransferase 1, sequence (P26358 whole entry): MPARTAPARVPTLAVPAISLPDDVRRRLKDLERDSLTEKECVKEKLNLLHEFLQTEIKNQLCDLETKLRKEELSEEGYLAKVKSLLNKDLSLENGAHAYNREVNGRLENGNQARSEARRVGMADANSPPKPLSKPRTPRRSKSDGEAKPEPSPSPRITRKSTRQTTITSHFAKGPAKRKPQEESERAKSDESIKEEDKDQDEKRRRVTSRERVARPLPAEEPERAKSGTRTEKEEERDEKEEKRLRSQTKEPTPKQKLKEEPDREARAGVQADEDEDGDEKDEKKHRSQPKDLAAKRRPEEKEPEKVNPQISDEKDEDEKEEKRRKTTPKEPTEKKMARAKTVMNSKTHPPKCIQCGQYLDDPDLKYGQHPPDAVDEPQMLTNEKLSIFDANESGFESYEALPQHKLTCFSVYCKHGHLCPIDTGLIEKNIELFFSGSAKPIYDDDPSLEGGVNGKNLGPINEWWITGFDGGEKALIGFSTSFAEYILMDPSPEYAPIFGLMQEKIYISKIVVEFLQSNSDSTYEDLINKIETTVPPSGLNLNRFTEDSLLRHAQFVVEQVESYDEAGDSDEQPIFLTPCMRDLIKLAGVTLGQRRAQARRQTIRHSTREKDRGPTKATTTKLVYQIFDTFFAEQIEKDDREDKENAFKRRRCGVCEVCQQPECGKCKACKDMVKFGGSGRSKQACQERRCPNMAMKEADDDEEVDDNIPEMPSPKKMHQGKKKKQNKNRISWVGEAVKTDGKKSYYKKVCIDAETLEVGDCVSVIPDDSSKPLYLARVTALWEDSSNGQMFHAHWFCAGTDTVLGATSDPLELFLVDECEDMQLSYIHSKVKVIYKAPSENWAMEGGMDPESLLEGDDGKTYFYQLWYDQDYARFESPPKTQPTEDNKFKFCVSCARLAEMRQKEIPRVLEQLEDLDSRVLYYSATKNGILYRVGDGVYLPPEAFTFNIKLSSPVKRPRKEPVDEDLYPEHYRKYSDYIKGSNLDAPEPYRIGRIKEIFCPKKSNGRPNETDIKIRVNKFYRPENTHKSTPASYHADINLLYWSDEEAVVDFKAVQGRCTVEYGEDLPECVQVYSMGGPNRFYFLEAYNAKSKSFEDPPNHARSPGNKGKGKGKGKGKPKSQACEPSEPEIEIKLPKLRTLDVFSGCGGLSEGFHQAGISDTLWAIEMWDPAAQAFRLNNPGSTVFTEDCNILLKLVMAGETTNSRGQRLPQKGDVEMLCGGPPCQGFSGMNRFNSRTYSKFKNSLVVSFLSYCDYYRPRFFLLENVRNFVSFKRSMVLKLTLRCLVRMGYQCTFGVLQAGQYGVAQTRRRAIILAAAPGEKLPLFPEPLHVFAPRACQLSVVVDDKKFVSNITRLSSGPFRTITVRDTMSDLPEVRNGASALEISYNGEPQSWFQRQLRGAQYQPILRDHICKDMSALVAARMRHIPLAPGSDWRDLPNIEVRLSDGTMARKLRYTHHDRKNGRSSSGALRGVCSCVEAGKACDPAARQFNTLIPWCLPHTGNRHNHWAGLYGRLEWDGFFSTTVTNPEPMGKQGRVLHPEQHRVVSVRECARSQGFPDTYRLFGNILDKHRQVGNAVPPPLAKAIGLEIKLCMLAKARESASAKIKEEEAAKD
Histone-lysine N-methyltransferase, H3 lysine-79 specific, sequence (Q8TEK3 whole entry): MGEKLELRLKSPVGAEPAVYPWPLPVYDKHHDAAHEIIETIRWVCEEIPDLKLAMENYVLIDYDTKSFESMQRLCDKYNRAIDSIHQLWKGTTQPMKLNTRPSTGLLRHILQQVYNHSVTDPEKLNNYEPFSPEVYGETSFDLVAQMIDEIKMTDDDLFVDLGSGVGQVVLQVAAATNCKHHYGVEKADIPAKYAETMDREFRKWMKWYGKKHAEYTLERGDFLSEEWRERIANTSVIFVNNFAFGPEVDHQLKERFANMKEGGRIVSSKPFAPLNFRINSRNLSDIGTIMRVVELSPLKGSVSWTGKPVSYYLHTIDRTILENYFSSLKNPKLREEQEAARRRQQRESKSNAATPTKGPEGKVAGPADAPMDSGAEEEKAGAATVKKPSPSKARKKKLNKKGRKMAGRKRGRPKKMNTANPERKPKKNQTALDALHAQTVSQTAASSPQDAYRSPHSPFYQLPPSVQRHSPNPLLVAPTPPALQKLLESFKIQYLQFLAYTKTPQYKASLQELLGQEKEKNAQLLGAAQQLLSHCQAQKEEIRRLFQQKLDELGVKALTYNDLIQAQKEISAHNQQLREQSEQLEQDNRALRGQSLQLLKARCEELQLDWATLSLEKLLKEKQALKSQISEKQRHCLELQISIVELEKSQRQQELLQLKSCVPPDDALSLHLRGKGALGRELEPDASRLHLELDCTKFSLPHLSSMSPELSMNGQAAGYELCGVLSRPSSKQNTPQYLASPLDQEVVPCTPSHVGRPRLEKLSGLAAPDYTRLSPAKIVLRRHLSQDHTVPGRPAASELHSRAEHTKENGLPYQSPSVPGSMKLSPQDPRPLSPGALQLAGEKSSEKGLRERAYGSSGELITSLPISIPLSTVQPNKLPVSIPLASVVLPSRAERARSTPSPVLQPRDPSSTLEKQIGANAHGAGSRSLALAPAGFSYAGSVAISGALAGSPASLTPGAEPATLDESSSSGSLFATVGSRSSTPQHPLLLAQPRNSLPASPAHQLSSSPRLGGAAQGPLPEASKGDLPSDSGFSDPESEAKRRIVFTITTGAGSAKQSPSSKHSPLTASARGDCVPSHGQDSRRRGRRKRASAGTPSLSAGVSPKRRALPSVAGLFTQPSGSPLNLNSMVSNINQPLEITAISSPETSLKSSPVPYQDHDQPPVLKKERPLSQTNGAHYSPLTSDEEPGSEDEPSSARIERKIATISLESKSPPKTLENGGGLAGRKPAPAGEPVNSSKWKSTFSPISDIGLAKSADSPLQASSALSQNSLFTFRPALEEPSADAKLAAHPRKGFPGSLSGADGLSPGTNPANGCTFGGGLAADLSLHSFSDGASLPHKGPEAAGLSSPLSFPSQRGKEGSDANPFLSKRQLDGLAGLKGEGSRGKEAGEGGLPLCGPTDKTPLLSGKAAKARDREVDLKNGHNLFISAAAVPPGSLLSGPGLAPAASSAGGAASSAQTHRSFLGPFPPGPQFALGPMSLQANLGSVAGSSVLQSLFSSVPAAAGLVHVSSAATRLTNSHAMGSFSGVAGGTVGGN

In general, pIC50 refers to −log10 of the IC50, conventionally taken in molar units. High values mean a low IC50, low ones a high IC50. For the molecule `CCCc1cc(C)[nH]c(=O)c1CNC(=O)c1cc(-c2ccc(N3CCN(C)CC3)nc2)cc2c1cnn2C(C)C`, the pIC50 in assay [1] was 3.94; in assay [2], 7.00; in assay [3], below 4.00; in [4], below 4.00; in assay [5] it was 3.92; in [6], 8.40. For the same molecule, the negative logarithm of the IC50 (pIC50) in assay [7] was below 4.00; in assay [8], below 4.00; in assay [9], 4.31.
On to `Cc1cc(C)c(CNC(=O)c2cc(-c3ccc(N4CCN(C)CC4)nc3)cc3c2cnn3C(C)C)c(=O)[nH]1`, for which the pIC50 in [1] was below 4.00; in assay [2], 5.60; in assay [3], below 4.00; in assay [4], below 4.00; in assay [5], below 4.00; in assay [6] it was 7.70. Also, the results for the pIC50 in assay [7], in assay [8] and in assay [9] were below 4.00, below 4.00 and 3.67, respectively.
As for `CCCc1cc(C)[nH]c(=O)c1CNC(=O)c1cc(-c2ccnc(N3CCN(C)CC3)c2)cc2c1cnn2C(C)C`, the negative-log IC50 (pIC50) in [1] is 3.89; in [2] it was 6.62; in [3], below 4.00; in assay [4], below 4.00; in assay [5], below 4.00; in [6], 8.40. The pIC50 in assay [7] is below 4.00; in assay [8], below 4.00; in [9], 4.20.

The values above are taken from ChEMBL document CHEMBL2202955, “Identification of Potent, Selective, Cell-Active Inhibitors of the Histone Lysine Methyltransferase EZH2” (ACS Med Chem Lett, 2012).
